According to PMC5352984 (Journal of medicinal chemistry, 2017):

What was measured:
[1] = test system: GLP; conditions: cited from earlier work
[2] = test system: 29 PKMTs, PRMTs, DNMTs, and RNMTs; test: Selectivity assays against a methyltransferase panel; assay type: biochemical
Summary of the method: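 Quenched with 7.5 M guanidine HCl, diluted in 20 mM Tris pH 8.0, FlashPlate counted after 1 h. DOT1L, ASH1L, DNMT3A/3L, DNMT3B/3L: 1 h RT, TCA filter capture, washes, scintillation count. No-compound = 100%, no-enzyme = 0%.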

[3] = target: T1, G9a (Homo sapiens, UniProt Q96KQ7); test: G9a scintillation proximity methyltransferase assay; assay type: biochemical; conditions: ratio of IC50 versus compound 14
T1 sequence (Q96KQ7 1-1210): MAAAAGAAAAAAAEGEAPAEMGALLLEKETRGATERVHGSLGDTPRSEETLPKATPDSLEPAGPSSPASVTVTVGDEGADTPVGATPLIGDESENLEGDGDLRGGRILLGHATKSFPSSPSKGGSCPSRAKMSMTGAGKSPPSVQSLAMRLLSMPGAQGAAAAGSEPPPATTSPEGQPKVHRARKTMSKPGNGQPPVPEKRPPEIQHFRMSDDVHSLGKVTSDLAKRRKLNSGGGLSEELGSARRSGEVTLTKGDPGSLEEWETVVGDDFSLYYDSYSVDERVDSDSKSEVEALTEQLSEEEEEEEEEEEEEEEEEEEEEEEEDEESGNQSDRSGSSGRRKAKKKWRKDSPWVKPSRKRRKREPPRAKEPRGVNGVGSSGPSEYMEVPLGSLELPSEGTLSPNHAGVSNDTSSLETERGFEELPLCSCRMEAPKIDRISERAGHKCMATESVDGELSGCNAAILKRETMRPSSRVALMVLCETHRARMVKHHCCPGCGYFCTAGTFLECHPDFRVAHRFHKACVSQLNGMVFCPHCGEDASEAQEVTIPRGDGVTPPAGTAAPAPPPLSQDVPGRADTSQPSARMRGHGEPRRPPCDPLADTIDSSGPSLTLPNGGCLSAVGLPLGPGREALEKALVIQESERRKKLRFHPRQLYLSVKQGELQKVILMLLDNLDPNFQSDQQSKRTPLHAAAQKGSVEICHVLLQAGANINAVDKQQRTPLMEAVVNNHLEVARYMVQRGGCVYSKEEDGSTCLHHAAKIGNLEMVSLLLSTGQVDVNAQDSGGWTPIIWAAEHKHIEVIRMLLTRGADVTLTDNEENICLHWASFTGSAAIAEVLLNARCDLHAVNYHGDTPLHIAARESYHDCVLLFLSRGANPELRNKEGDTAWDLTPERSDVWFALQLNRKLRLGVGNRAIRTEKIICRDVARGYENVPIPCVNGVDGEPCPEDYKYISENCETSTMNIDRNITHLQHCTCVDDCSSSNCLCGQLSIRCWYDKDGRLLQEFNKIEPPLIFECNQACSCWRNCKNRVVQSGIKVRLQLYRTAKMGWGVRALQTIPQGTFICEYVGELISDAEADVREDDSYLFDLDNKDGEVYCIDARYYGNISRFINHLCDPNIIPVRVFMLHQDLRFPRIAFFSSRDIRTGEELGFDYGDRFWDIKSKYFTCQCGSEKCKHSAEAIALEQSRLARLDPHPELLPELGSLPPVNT

## COc1cc2nc(N3CCCN(C)CC3)nc(NC3CCN(Cc4ccccc4)CC3)c2cc1OC [Compound 1]
[1]
  selectivity for GLP over G9a: 3–5 fold

## COc1cc2nc(N3CCOCC3)nc(NC3CCN(C)CC3)c2cc1OC [Compound 4, 6,7-Dimethoxy-N-(1-methylpiperidin-4-yl)-2-morpholinoquinazolin-4-amine]
[2]; compound at 10 μM
  inhibition of 29 methyltransferases: did not inhibit

## COc1cc2nc(N3CCCN(C)CC3)nc(NC3CCN(C)CC3)c2cc1OC [Compound 15, 6,7-Dimethoxy-2-(4-methyl-1,4-diazepan-1-yl)-N-(1-methylpiperidin-4-yl)quinazolin-4-amine]
[3]
  potency increase for G9a compared with 14: 21 fold

## CCCCCCNc1nc(NC2CCN(C)CC2)c2cc(OC)c(OC)cc2n1 [Compound 18, N^2-Hexyl-6,7-dimethoxy-N^4-(1-methylpiperidin-4-yl)quinazoline-2,4-diamine]
[2]; compound at 1 μM
  inhibition of 29 methyltransferases: did not inhibit
